The results in this text go back to ChEMBL document CHEMBL1141076 (J Med Chem, 2005).

SMILES strings stand for the structures.

Assay [1] addresses T1, Cyclic nucleotide-gated channel alpha-1 (Bos taurus, UniProt Q00194).
T1 sequence (Q00194 whole entry): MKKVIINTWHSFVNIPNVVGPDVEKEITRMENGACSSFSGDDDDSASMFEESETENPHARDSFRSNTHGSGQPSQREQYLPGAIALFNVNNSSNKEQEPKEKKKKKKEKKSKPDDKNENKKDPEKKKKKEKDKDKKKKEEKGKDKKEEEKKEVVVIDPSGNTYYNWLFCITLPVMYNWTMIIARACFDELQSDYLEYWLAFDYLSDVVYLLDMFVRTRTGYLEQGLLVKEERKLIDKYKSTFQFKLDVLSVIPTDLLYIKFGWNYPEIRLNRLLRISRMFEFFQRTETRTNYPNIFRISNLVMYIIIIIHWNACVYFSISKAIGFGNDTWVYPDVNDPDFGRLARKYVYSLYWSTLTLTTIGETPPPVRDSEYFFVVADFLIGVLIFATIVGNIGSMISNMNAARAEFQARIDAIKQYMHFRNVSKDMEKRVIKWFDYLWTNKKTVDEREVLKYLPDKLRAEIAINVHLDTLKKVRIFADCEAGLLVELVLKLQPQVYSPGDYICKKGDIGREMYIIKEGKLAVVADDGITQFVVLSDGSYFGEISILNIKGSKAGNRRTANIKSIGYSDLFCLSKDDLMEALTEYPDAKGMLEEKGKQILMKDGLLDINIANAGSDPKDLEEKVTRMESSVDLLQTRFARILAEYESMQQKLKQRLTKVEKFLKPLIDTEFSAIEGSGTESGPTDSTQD
In words: Apparent dissociation constant against Cyclic nucleotide gated channel alpha 1 at 0 mV. The gist of the method:
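CNGA1 (bovine) expressed in Xenopus oocytes from 5-25 ng cRNA; inside-out patches at room temperature in symmetrical 130 mM NaCl, 2 mM HEPES, 1 mM EGTA, 0.02 mM EDTA, pH 7.6, saturating cGMP with blocker in bath. Depolarizations -80 to +60 mV in 10 mV steps. Fraction of current remaining fitted with Woodhull equation, giving KD at 0 mV and zδ.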

Assay [2] addresses T1, Cyclic nucleotide-gated channel alpha-1. Put plainly: Apparent dissociation constant against Cyclic nucleotide gated channel alpha 1 at +40 mV. The gist of the method:
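Bovine CNGA1 cRNA injected (5-25 ng) into Xenopus oocytes kept at 18 °C; inside-out excised patches recorded 1-6 days later at room temperature. Identical pipet/bath solution: 130 mM NaCl, 2 mM HEPES, 1 mM EGTA, 0.02 mM EDTA, pH 7.6. Blocker added to bath with saturating cGMP; steps -80 to +40 mV. End-of-pulse current corrected for ion accumulation/depletion. KD from I+D/I-D = KD/(KD+[D]).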

Consider `CCCCNc1ccc(C(=O)OCC[N+](C)(C)CCCC)cc1`, for which the Kd came to 5.4 µM in assay [1] and 3.1 µM in assay [2].

With `CCCCNc1ccc(C(=O)OCC[N+](C)(C)CCCNCCCN)cc1`, the Kd came out at 0.0069 µM in assay [1] and 3e-05 µM in assay [2].

Turning to `CCCCNc1ccc(C(=O)OCC[N+](C)(C)CCCN)cc1`, the Kd in assay [1] was 1.4 µM; in assay [2] it was 0.074 µM.

Regarding `CN(C)CCOC(=O)c1ccc(N)cc1`, the results for the Kd in assay [1] and in assay [2] were 10000 µM and 2300 µM, respectively.

For `CC(=O)NCCCCNc1ccc(C(=O)OCCN(C)C)cc1`, the Kd in assay [1] was 4000 µM; in assay [2], 2500 µM.

Regarding `CN(C)CCOC(=O)c1ccc(NCCCCN)cc1`, the Kd in assay [1] was determined as 970 µM; in assay [2], 210 µM.
